The source made the active and inactive calls. The calls are words filed in the database; no cut-off is given here.
Columns and labels:
[1] = Lipophilicity (Rm).; assay type: physicochemical
HCT-8 = assay: Ability to inhibit the growth of human colon tumor HCT-8 cells in vitro.; assay type: functional, cell-based
Method in brief: (§1)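 Cultured leukemia L1210 or human colon tumor HCT-8 cells were exposed to drug for 40 h.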

L1210 = assay: Ability to inhibit the growth of leukemia L1210 cells in vitro.; assay type: functional, cell-based; details: Mus musculus; method in brief: as §1
[2] = system: Lewis lung carcinoma cell line; assay: Optimal dose required to inhibit the LL Lewis lung carcinoma model cells in vivo administered intraperitoneally; assay type: functional, Mus musculus
Method in brief: (§2)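 Mice were inoculated iv with 10^6 Lewis lung carcinoma cells. OD is the optimal dose in mg/kg per day. Lifespan increase above 40% is significant, and long-term survival was scored at 60 days.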

[3] = system: Lewis lung carcinoma cell line; assay: (§3) Optimal dose required to inhibit the LL (Lewis lung carcinoma model) cells in vivo administered intraperitoneally; NA= not active; assay type: functional
Method in brief: (§4)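 Groups of 6. Optimal dose is in mg/kg per day. ILSmax is the % lifespan increase over untreated tumor-bearing controls at the optimal dose; above 40% counted significant. Cures are 60-day survivors.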

Mus musculus = species: Mus musculus; assay: Percent increase in life span of the drug treated tumor bearing animals vs nontreated tumor bearing controls was determined against P388/ADR cells;NA= not active; assay type: functional, organism-based
Method in brief: (§5)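 Mice were inoculated ip with 10^6 P388 or ADR/P388 cells. OD is the optimal dose in mg/kg per day. ILSmax is the % lifespan increase over untreated tumor-bearing controls at the OD; above 20% is significant. Long-term survival was scored at 50 days.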

P388/ADR [4] = assay: Optimal dose required to inhibit the P388/ADR cells in vivo after intraperitoneal administration.; assay type: functional, Mus musculus; parameters: unit: mg/kg/day
P388 [5] = assay: Optimal dose required to inhibit the P388 intraperitoneal administration.; assay type: functional, Mus musculus; parameters: unit: mg/kg/day
P388 [6] = assay: Percent increase in life span of the drug-treated tumor-bearing animals vs nontreated tumor-bearing controls with P388 leukemia cells.; assay type: functional, Mus musculus
Method in brief: (§6)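 Groups of 6. Optimal dose is in mg/kg per day. ILSmax is the % lifespan increase over untreated tumor-bearing controls at the optimal dose; above 20% counted significant. Cures are 50-day survivors.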

poly[d(A-T)] = assay: Binding constant for poly[d(A-T)] by ethidium bromide displacement
[7] = The compound was evaluated for its acid dissociation constant; assay type: ADME
P388 [8] = assay: Optimal dose required to inhibit the P388 intraperitoneally; assay type: functional, Mus musculus; method in brief: as §6
Nucleic Acid = assay: Binding constant (1/M) to poly[d(A-T)] by ethidium bromide displacement; assay type: nucleic-acid assay
P388/ADR [9] = assay: Percent increase in life span, of the drug-treated tumor-bearing animals vs nontreated tumor-bearing controls with P388/ADR cells.; assay type: functional, Mus musculus; method in brief: as §6
[10] = system: Lewis lung carcinoma cell line; assay: Percent increase in life span of the drug treated tumor bearing animals vs nontreated tumor bearing controls was determined against LL (Lewis lung carcinoma model) cells;NA= not active; assay type: functional; method in brief: as §4
[11] = system: Lewis lung carcinoma cell line; assay: Optimal dose to inhibit the LL (Lewis lung carcinoma model) cells in vivo after intraperitoneal administration.; assay type: functional, Mus musculus; parameters: unit: mg/kg/day; method in brief: as §2
P388 [12] = assay: Percent increase in life span of the drug treated tumor bearing animals vs nontreated tumor bearing controls was determined against P388 leukemia cells; NA = not active; assay type: functional; details: Mus musculus; method in brief: as §5
[13] = system: Lewis lung carcinoma cell line; assay: as §3; assay type: functional, Mus musculus; method in brief: as §2

| Compound | Rm [1] | IC50 (HCT-8) [nM] | IC50 (L1210) [nM] | OD [2] | ILS max ([3]; Mus musculus) | ILS max (Mus musculus) | OD (P388/ADR [4]) | OD (P388 [5]) | ILS max (P388 [6]) | Log K (poly[d(A-T)]) | pKa [7] | OD (P388 [8]) | Log K (Nucleic Acid) | ILS max [3] | ILS max (P388/ADR [9]) | ILS max ([10]; Mus musculus) | OD [11] | ILS max (P388 [12]) | ILS max [10] | OD [13] |
| --- | --- | --- | --- | --- | --- | --- | --- | --- | --- | --- | --- | --- | --- | --- | --- | --- | --- | --- | --- | --- |
| CNc1cc(NC(=O)OC)ccc1Nc1c2ccccc2nc2ccc(C)cc12 | 0.7 | 850 | 436 | 13.3 | inactive | inactive | 45 | 45 | 69 | 5.62 |  |  |  |  |  |  |  |  |  |  |
| CNc1cc(NP(=O)(OC)OC)ccc1Nc1c2ccccc2nc2ccccc12 | 0.32 |  |  |  |  |  |  |  |  |  | 8.09 | 13.3 | 6.82 |  |  |  |  |  |  |  |
| CNc1cc(NC(=O)OC)ccc1Nc1c2ccccc2nc2ccccc12 | 0.51 | 290 | 284 | 30 |  |  | 45 | 30 | 132 | 6.35 | 7.95 |  |  | 112 | 50 |  |  |  |  |  |
| CNc1cc(NC(=O)OC)ccc1Nc1c2ccccc2nc2c(Cl)cccc12 | 0.42 | 4500 | 906 |  |  |  | 45 | 30 | 30 | 6.3 |  |  |  |  | 22 | inactive | 65 |  |  |  |
| CC(=O)Nc1ccc(Nc2c3ccccc3nc3ccccc23)c(N(C)C)c1 | 0.57 |  |  |  |  | inactive | 100 | 65 |  | 5.58 | 7.59 |  |  |  |  |  |  | inactive |  |  |
| CNc1cc(NC(=O)OC)ccc1Nc1c2ccccc2nc2cc(C)ccc12 | 0.78 | 270 | 152 |  |  | inactive | 13.3 | 8.9 | 105 | 6.72 |  |  |  |  |  |  |  |  | 58 | 8.9 |

Source: ChEMBL document CHEMBL1123886 (J Med Chem, 1987)
